In brackets after ≈: the same amount, converted by molar mass.
How the values were obtained:
Aspergillus fumigatus = test: Anti-fungal activity against Aspergillus fumigatus after 48 hrs by broth microdilution method; type: functional
Candida albicans = test: Anti-fungal activity against Candida albicans after 48 hrs by broth microdilution method; type: functional
Klebsiella pneumoniae = test: Antibacterial activity against Klebsiella pneumoniae ATCC 27736 by broth microdilution method; type: functional
Procedure, shortened: (§1)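 Bacteria were tested by the NCCLS method in Mueller Hinton broth, with gentamicin and norfloxacin as reference drugs.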

Cryptococcus neoformans = test: Anti-fungal activity against Cryptococcus neoformans after 48 hrs by broth microdilution method; type: functional
Escherichia coli = test: Antibacterial activity against Escherichia coli ATCC 9637 by broth microdilution method; type: functional; settings: W; procedure, shortened: as §1
Candida parapsilosis = test: Anti-fungal activity against Candida parapsilosis ATCC 22019 after 48 hrs by broth microdilution method; type: functional; settings: Lodderomyces parapsilosis, ATCC 22019, 48 h
Pseudomonas aeruginosa = test: Antibacterial activity against Pseudomonas aeruginosa ATCC BAA-427 by broth microdilution method; type: functional; procedure, shortened: as §1
Sporothrix schenckii = test: Anti-fungal activity against Sporothrix schenckii after 48 hrs by broth microdilution method; type: functional
[1] = test system: Trichophyton mentagrophytes; test: Anti-fungal activity against Trichophyton mentagrophytes after 48 hrs by broth microdilution method; type: functional
Plasmodium falciparum = test: Antimalarial activity against chloroquine-sensitive Plasmodium falciparum 3D7 after 72 hrs by SYBR Green-1 staining based fluorescence assay; type: functional; settings: 3D7, 72 h
Staphylococcus aureus [2] = test: Antibacterial activity against Staphylococcus aureus ATCC 29213 by broth microdilution method; type: functional
[3] = Cytotoxicity against monkey Vero C1008 cells after 72 hrs by MTT assay; type: cell-based; settings: chlorocebus sabaeus
Staphylococcus aureus [4] = test: Antibacterial activity against Staphylococcus aureus ATCC 25923 by broth microdilution method; type: functional
Staphylococcus aureus [5] = test: Antibacterial activity against methicillin-resistant Staphylococcus aureus ATCC 700699 by broth microdilution method; type: functional; settings: Mu50
[6] = Selectivity index, ratio of CC50 for monkey Vero C1008 cells to IC50 for chloroquine-sensitive Plasmodium falciparum 3D7; type: toxicity; settings: read-out: Ratio CC50/IC50
Staphylococcus aureus [7] = test: Antibacterial activity against gentamicin-resistant Staphylococcus aureus ATCC 33592 by broth microdilution method; type: functional

O=c1c2ccccc2sn1-c1ccccc1
IC50 (Aspergillus fumigatus): 6.1 µg/mL (≈ 26.8 µM)
MIC (Aspergillus fumigatus): 6.4 µg/mL (≈ 28.2 µM)
IC50 (Candida albicans): 2.9 µg/mL (≈ 12.8 µM)
MIC (Candida albicans): 3.02 µg/mL (≈ 13.3 µM)
IC50 (Klebsiella pneumoniae): > 50 µg/mL
MIC (Klebsiella pneumoniae): > 50 µg/mL
IC50 (Cryptococcus neoformans): 0.9 µg/mL (≈ 3.96 µM)
MIC (Cryptococcus neoformans): 1.21 µg/mL (≈ 5.32 µM)
IC50 (Escherichia coli): > 50 µg/mL
MIC (Escherichia coli): > 50 µg/mL
IC50 (Candida parapsilosis): 0.7 µg/mL (≈ 3.08 µM)
MIC (Candida parapsilosis): 0.8 µg/mL (≈ 3.52 µM)
IC50 (Pseudomonas aeruginosa): > 50 µg/mL
MIC (Pseudomonas aeruginosa): > 50 µg/mL
IC50 (Sporothrix schenckii): 0.6 µg/mL (≈ 2.64 µM)
MIC (Sporothrix schenckii): 1.7 µg/mL (≈ 7.48 µM)
IC50 [1]: 0.7 µg/mL (≈ 3.08 µM)
MIC [1]: 0.8 µg/mL (≈ 3.52 µM)
IC50 (Plasmodium falciparum): 740 nM
IC50 (Staphylococcus aureus [2]): 1.6 µg/mL (≈ 7.04 µM)
MIC (Staphylococcus aureus [2]): 2.1 µg/mL (≈ 9.24 µM)
CC50 at 72 h [3]: 19400 nM
IC50 (Staphylococcus aureus [4]): 1.1 µg/mL (≈ 4.84 µM)
MIC (Staphylococcus aureus [4]): 1.6 µg/mL (≈ 7.04 µM)
MIC (Staphylococcus aureus [5]): 0.77 µg/mL (≈ 3.39 µM)
selectivity ratio [6]: 26.3

O=c1c2ccccc2sn1-c1cccc(F)c1
MIC (Aspergillus fumigatus): 25 µg/mL (≈ 102 µM)
MIC (Candida albicans): 12.5 µg/mL (≈ 51 µM)
MIC (Klebsiella pneumoniae): > 50 µg/mL
MIC (Cryptococcus neoformans): 12.5 µg/mL (≈ 51 µM)
MIC (Escherichia coli): > 50 µg/mL
MIC (Candida parapsilosis): 12.5 µg/mL (≈ 51 µM)
MIC (Pseudomonas aeruginosa): > 50 µg/mL
MIC (Sporothrix schenckii): 12.5 µg/mL (≈ 51 µM)
MIC [1]: 12.5 µg/mL (≈ 51 µM)
IC50 (Plasmodium falciparum): > 2000 nM
MIC (Staphylococcus aureus [2]): 12.5 µg/mL (≈ 51 µM)
MIC (Staphylococcus aureus [4]): 6.25 µg/mL (≈ 25.5 µM)
MIC (Staphylococcus aureus [7]): 6.25 µg/mL (≈ 25.5 µM)
MIC (Staphylococcus aureus [5]): 6.25 µg/mL (≈ 25.5 µM)

O=c1c2ccccc2sn1-c1ccc(F)cc1
MIC (Aspergillus fumigatus): 25 µg/mL (≈ 102 µM)
MIC (Candida albicans): 12.5 µg/mL (≈ 51 µM)
MIC (Klebsiella pneumoniae): > 50 µg/mL
MIC (Cryptococcus neoformans): 12.5 µg/mL (≈ 51 µM)
MIC (Escherichia coli): > 50 µg/mL
MIC (Candida parapsilosis): 12.5 µg/mL (≈ 51 µM)
MIC (Pseudomonas aeruginosa): > 50 µg/mL
MIC (Sporothrix schenckii): 12.5 µg/mL (≈ 51 µM)
MIC [1]: 12.5 µg/mL (≈ 51 µM)
IC50 (Plasmodium falciparum): 970 nM
MIC (Staphylococcus aureus [2]): 3.12 µg/mL (≈ 12.7 µM)
CC50 at 72 h [3]: 85400 nM
MIC (Staphylococcus aureus [4]): 6.25 µg/mL (≈ 25.5 µM)
MIC (Staphylococcus aureus [7]): 3.12 µg/mL (≈ 12.7 µM)
MIC (Staphylococcus aureus [5]): 3.12 µg/mL (≈ 12.7 µM)
selectivity ratio [6]: 84.4

O=c1c2ccccc2sn1-c1ccccc1F
MIC (Aspergillus fumigatus): 25 µg/mL (≈ 102 µM)
MIC (Candida albicans): 12.5 µg/mL (≈ 51 µM)
MIC (Klebsiella pneumoniae): > 50 µg/mL
MIC (Cryptococcus neoformans): 12.5 µg/mL (≈ 51 µM)
MIC (Escherichia coli): > 50 µg/mL
MIC (Candida parapsilosis): 12.5 µg/mL (≈ 51 µM)
MIC (Pseudomonas aeruginosa): > 50 µg/mL
MIC (Sporothrix schenckii): 12.5 µg/mL (≈ 51 µM)
MIC [1]: 12.5 µg/mL (≈ 51 µM)
IC50 (Plasmodium falciparum): > 2000 nM
MIC (Staphylococcus aureus [2]): 12.5 µg/mL (≈ 51 µM)
MIC (Staphylococcus aureus [4]): 25 µg/mL (≈ 102 µM)
MIC (Staphylococcus aureus [7]): 12.5 µg/mL (≈ 51 µM)
MIC (Staphylococcus aureus [5]): 6.25 µg/mL (≈ 25.5 µM)

O=c1c2ccccc2sn1-c1ccc(Cl)cc1
MIC (Aspergillus fumigatus): 25 µg/mL (≈ 95.5 µM)
MIC (Candida albicans): 12.5 µg/mL (≈ 47.8 µM)
MIC (Klebsiella pneumoniae): > 50 µg/mL
MIC (Cryptococcus neoformans): 12.5 µg/mL (≈ 47.8 µM)
MIC (Escherichia coli): > 50 µg/mL
MIC (Candida parapsilosis): 12.5 µg/mL (≈ 47.8 µM)
MIC (Pseudomonas aeruginosa): > 50 µg/mL
MIC (Sporothrix schenckii): 12.5 µg/mL (≈ 47.8 µM)
MIC [1]: 12.5 µg/mL (≈ 47.8 µM)
IC50 (Plasmodium falciparum): 920 nM
MIC (Staphylococcus aureus [2]): 6.25 µg/mL (≈ 23.9 µM)
CC50 at 72 h [3]: 71700 nM
MIC (Staphylococcus aureus [4]): 6.25 µg/mL (≈ 23.9 µM)
MIC (Staphylococcus aureus [7]): 6.26 µg/mL (≈ 23.9 µM)
MIC (Staphylococcus aureus [5]): 3.12 µg/mL (≈ 11.9 µM)
selectivity ratio [6]: 70.8

O=c1c2ccccc2sn1-c1cccc2ccccc12
MIC (Aspergillus fumigatus): 50 µg/mL (≈ 180 µM)
MIC (Candida albicans): 25 µg/mL (≈ 90.1 µM)
MIC (Klebsiella pneumoniae): > 50 µg/mL
MIC (Cryptococcus neoformans): 25 µg/mL (≈ 90.1 µM)
MIC (Escherichia coli): > 50 µg/mL
MIC (Candida parapsilosis): 25 µg/mL (≈ 90.1 µM)
MIC (Pseudomonas aeruginosa): > 50 µg/mL
MIC (Sporothrix schenckii): 12.5 µg/mL (≈ 45.1 µM)
MIC [1]: 12.5 µg/mL (≈ 45.1 µM)
IC50 (Plasmodium falciparum): 2640 nM
MIC (Staphylococcus aureus [2]): 6.25 µg/mL (≈ 22.5 µM)
CC50 at 72 h [3]: 90800 nM
MIC (Staphylococcus aureus [4]): 3.12 µg/mL (≈ 11.2 µM)
MIC (Staphylococcus aureus [7]): 6.25 µg/mL (≈ 22.5 µM)
MIC (Staphylococcus aureus [5]): 3.12 µg/mL (≈ 11.2 µM)
selectivity ratio [6]: 34.4

O=c1c2ccccc2sn1-c1ccccc1Cl
MIC (Aspergillus fumigatus): 25 µg/mL (≈ 95.5 µM)
MIC (Candida albicans): 25 µg/mL (≈ 95.5 µM)
MIC (Klebsiella pneumoniae): > 50 µg/mL
MIC (Cryptococcus neoformans): 12.5 µg/mL (≈ 47.8 µM)
MIC (Escherichia coli): > 50 µg/mL
MIC (Candida parapsilosis): 25 µg/mL (≈ 95.5 µM)
MIC (Pseudomonas aeruginosa): > 50 µg/mL
MIC (Sporothrix schenckii): 12.5 µg/mL (≈ 47.8 µM)
MIC [1]: 12.5 µg/mL (≈ 47.8 µM)
IC50 (Plasmodium falciparum): > 2000 nM
MIC (Staphylococcus aureus [2]): 12.5 µg/mL (≈ 47.8 µM)
MIC (Staphylococcus aureus [4]): 25 µg/mL (≈ 95.5 µM)
MIC (Staphylococcus aureus [7]): 12.5 µg/mL (≈ 47.8 µM)
MIC (Staphylococcus aureus [5]): 12.5 µg/mL (≈ 47.8 µM)

O=c1c2ccccc2sn1-c1ccccc1I
MIC (Aspergillus fumigatus): 50 µg/mL (≈ 142 µM)
MIC (Candida albicans): 25 µg/mL (≈ 70.8 µM)
MIC (Klebsiella pneumoniae): > 50 µg/mL
MIC (Cryptococcus neoformans): 25 µg/mL (≈ 70.8 µM)
MIC (Escherichia coli): > 50 µg/mL
MIC (Candida parapsilosis): 25 µg/mL (≈ 70.8 µM)
MIC (Pseudomonas aeruginosa): > 50 µg/mL
MIC (Sporothrix schenckii): 25 µg/mL (≈ 70.8 µM)
MIC [1]: 25 µg/mL (≈ 70.8 µM)
IC50 (Plasmodium falciparum): > 2000 nM
MIC (Staphylococcus aureus [2]): 12.5 µg/mL (≈ 35.4 µM)
MIC (Staphylococcus aureus [4]): 12.5 µg/mL (≈ 35.4 µM)
MIC (Staphylococcus aureus [7]): 12.5 µg/mL (≈ 35.4 µM)
MIC (Staphylococcus aureus [5]): 25 µg/mL (≈ 70.8 µM)
